Results taken from ChEMBL document CHEMBL1126237, “Synthesis and receptor binding properties of fluoro- and iodo-substituted high affinity sigma receptor ligands: identification of potential PET and SPECT sigma receptor imaging agents” (J Med Chem, 1992).

Tests used:
[1] = molecular target: Muscarinic acetylcholine receptor; experiment: Binding affinity against muscarinic cholinergic receptor from rat brain, using [3H]-QNB as radioligand.
Summary of the method: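 Rat brain P2 membranes (~500 μg protein) with 0.3 nM [3H]QNB in 0.5 mL Krebs-Henseleit/HEPES pH 7.4, 60–90 min, 37 °C. Nonspecific binding with 10 μM QNB. Stopped with ice-cold PBS, then filtration. […] IC50 converted to Ki by Cheng-Prusoff.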

[2] = molecular target: T1, Kappa-type opioid receptor (Cavia porcellus, UniProt P41144); experiment: Binding affinity against Opioid receptor kappa 1 from guinea pig brain, using [3H](-)-bremazocine as radioligand.
T1 sequence (P41144 whole entry): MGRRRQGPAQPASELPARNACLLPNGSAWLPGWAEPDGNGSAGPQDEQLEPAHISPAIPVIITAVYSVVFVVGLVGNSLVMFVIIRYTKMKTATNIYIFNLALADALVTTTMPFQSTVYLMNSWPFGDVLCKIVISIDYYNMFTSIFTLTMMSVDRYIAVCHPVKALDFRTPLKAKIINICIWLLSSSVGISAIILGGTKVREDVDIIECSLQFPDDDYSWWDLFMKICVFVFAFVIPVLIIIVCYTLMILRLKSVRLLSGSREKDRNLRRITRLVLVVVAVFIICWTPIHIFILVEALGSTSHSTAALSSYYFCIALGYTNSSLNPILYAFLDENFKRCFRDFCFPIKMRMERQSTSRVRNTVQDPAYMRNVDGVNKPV
Summary of the method: (§1)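 Guinea pig brain crude P2 membranes (500 μg protein) with 2 nM [3H](-)-bremazocine, plus 100 nM DAMGO and 100 nM DSTLE to block μ/δ sites. Incubated in 0.5 mL 10 mM Tris-HCl pH 7.4, 90 min, 25 °C. Nonspecific binding with 10 μM levallorphan. Filtration. Screened at 100–10 000 nM. No inhibition = <30% at 10 000 nM.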

D(2) dopamine receptor [3] = molecular target: T2, D(2) dopamine receptor (Rattus norvegicus, UniProt P61169); experiment: Binding affinity against Dopamine receptor D2 from rat brain, using [3H](-)-sulpiride as radioligand.
T2 sequence (P61169 whole entry): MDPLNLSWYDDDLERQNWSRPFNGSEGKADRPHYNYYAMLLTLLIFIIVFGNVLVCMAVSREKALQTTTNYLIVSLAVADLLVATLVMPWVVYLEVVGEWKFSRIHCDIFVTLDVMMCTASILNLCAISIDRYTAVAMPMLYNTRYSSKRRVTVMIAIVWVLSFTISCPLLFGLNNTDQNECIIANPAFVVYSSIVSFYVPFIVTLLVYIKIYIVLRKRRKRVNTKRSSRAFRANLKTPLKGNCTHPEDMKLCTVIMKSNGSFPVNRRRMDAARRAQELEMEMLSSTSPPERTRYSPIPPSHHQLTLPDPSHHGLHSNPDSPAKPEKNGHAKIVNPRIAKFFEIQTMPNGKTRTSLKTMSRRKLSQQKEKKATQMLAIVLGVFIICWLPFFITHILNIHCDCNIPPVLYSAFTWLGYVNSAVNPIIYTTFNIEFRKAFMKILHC
Summary of the method: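 Rat brain (minus cerebella) crude P2 membranes, 500 μg protein, incubated with 5 nM [3H](-)-sulpiride in 0.5 mL 50 mM Tris-HCl pH 7.7 + 120 mM NaCl, 60 min, 25 °C. Nonspecific binding with 1 μM haloperidol. Filtration, scintillation counting. […] IC50 by curve fitting, Cheng-Prusoff Ki.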

[4] = molecular target: T1, Kappa-type opioid receptor; experiment: Binding affinity against opioid receptor kappa from guinea pig brain, using [3H](-)-bremazocine as radioligand.
Summary of the method: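 Guinea pig brain P2 membranes (500 μg protein) with 2 nM [3H](-)-bremazocine plus 100 nM DAMGO and 100 nM DSTLE blocking μ/δ, 10 mM Tris-HCl pH 7.4, 90 min, 25 °C; nonspecific with 10 μM levallorphan; filtration.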

D(2) dopamine receptor [5] = molecular target: T2, D(2) dopamine receptor; experiment: Binding affinity against dopamine receptor D2 from rat brain, using [3H](-)-sulpiride as radioligand.
Summary of the method: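 Rat brain crude P2 membranes (500 μg protein) incubated with 5 nM [3H](-)-sulpiride in 50 mM Tris-HCl pH 7.7 + 120 mM NaCl, 60 min, 25 °C; nonspecific with 1 μM haloperidol; filtration.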

[6] = molecular target: T1, Kappa-type opioid receptor; experiment: Binding affinity against Opioid receptor kappa 1 from guinea pig brain, using [3H](-)-bremazocine as radioligand; NI=no inhibition; summary of the method: as §1
[7] = molecular target: T1, Kappa-type opioid receptor; experiment: Binding affinity against opioid receptor kappa from guinea pig brain, using [3H](-)-bremazocine as radioligand; NI=no inhibition; summary of the method: as §1

SMILES | Ki [1] | Ki [2] | Ki (D(2) dopamine receptor [3]) | Ki [4] | Ki (D(2) dopamine receptor [5]) | Ki [6] | Ki [7]
FCCCN(CCc1ccc(Cl)c(Cl)c1)CCN1CCCC1 | 32.03 µM | 10.5 µM | 3.11 µM | – | – | – | –
CCCCCN1CC[C@@]2(C)c3cc(O)ccc3CC1[C@H]2C (single isomer, unassigned; (+)) | 56.85 µM | – | – | 1.99 µM | 2.53 µM | – | –
CCCN1CCN(CCc2ccc(Cl)c(Cl)c2)CC1 | – | – | 2.9 µM | – | – | Not Active | –
CN(CCc1ccc(Cl)c(Cl)c1)CCN1CCCC1 | – | – | – | – | – | Not Active | –
FCCCN1CCN(CCc2ccc(Cl)c(Cl)c2)CC1 | 682.5 µM | – | – | – | 12 µM | – | Not Active
CN(CCc1cc(Cl)c(Cl)cc1I)CCN1CCCC1 | 7 µM | 18.5 µM | 1.31 µM | – | – | – | –
